Results as given in ChEMBL document CHEMBL3407461 (J Med Chem, 2014).

Experiments:
[1] = target: Adenosine receptor A2a (Homo sapiens) (UniProt P29274); assay: Displacement of [3H]CGS21680 from human recombinant A2A adenosine receptor expressed in HEK293 cells at 10 uM after 60 mins by liquid scintillation counting; type: cell-based
[2] = target: T1, Adenosine receptor A1 (Homo sapiens) (UniProt P30542); assay: Displacement of [3H]R-PIA from human recombinant A1 adenosine receptor expressed in CHO cells at 10 uM after 60 mins by liquid scintillation counting; type: cell-based
T1 sequence (whole entry): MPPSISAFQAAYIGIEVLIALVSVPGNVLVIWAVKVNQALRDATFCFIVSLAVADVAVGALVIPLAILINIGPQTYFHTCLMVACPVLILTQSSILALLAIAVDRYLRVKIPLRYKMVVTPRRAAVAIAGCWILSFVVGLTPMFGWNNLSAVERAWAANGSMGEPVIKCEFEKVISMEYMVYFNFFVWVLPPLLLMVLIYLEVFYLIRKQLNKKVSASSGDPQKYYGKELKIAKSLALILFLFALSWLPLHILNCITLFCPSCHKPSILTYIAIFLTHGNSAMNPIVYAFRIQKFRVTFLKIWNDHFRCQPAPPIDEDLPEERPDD

Mus musculus [3] = assay: Antinociceptive activity in chronic constriction injury neutropathic pain CD-1 mouse model assessed as time for peak protection at 3 umol/kg, po; type: functional
Summary of the method: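 Male CD-1 mice (25−30 g), chronic constriction injury of left sciatic nerve (Bennett model) under isoflurane. Dosed by gavage (3 μmol/kg, 0.2 mL) at peak mechano-allodynia on day 7; vehicle 10% DMSO in 0.5% methylcellulose. Paw withdrawal threshold (g) measured on the ipsilateral hind paw from 30 min to 5 h post dose. Expressed as % reversal, mean ± SEM over n animals.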

Mus musculus [4] = assay: Antinociceptive activity in chronic constriction injury neutropathic pain CD-1 mouse model assessed as maximum protection on ipsilateral hind paw at 3 umol/kg, po after 30 mins to 5 hrs post dose relative to control; type: functional; conditions: CD-1, po
Mus musculus [5] = assay: Antinociceptive activity in chronic constriction injury neutropathic pain CD-1 mouse model at 3 umol/kg, po after 3 hrs post dose relative to control; type: functional
CHO = assay: Selectivity ratio of Ki for mouse A3 adenosine receptor expressed in HEK293 cells to Ki for human recombinant A3 adenosine receptor expressed in CHO cells; type: cell-based
[6] = target: T2, Adenosine receptor A1 (Mus musculus) (UniProt Q60612); assay: Displacement of [125I]I-AB-MECA from mouse A1 adenosine receptor expressed in HEK293 cells at 10 uM after 60 mins by liquid scintillation counting
T2 sequence (whole entry): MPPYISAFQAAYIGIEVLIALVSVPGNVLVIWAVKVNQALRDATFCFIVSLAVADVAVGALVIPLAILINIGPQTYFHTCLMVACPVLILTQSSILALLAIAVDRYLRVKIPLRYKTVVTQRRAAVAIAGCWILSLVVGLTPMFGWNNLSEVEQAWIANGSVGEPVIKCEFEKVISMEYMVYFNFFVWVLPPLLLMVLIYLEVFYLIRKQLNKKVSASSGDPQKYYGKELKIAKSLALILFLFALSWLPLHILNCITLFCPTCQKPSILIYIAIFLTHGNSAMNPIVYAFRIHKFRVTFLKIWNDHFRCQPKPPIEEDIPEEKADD

[7] = target: T3, Adenosine receptor A3 (Mus musculus) (UniProt Q61618); assay: Agonist activity at mouse A3 adenosine receptor expressed in HEK293 cells assessed as inhibition of forskolin-stimulated cAMP production after 15 mins relative to control; type: functional, cell-based
T3 sequence (whole entry): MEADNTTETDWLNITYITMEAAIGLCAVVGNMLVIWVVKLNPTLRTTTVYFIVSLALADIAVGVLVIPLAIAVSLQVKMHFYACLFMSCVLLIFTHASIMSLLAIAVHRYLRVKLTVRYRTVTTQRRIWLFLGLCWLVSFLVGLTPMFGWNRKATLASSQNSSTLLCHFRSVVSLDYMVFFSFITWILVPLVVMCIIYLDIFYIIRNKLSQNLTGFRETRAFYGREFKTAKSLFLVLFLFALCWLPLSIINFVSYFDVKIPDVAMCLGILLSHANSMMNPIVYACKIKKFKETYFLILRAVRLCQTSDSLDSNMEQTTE
Summary of the method: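 2 × 10^5 cells/tube, coincubated with forskolin 10 μM plus ligand for 15 min at 37 °C with shaking. Stopped with HCl. cAMP in supernatant measured by competitive binding.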

[8] = target: Adenosine receptor A2a (Mus musculus) (UniProt Q60613); assay: Displacement of [3H]CGS21680 from mouse A2A adenosine receptor expressed in HEK293 cells at 10 uM after 60 mins by liquid scintillation counting; type: cell-based
[9] = target: Voltage-gated inwardly rectifying potassium channel KCNH2 (Homo sapiens, UniProt Q12809); assay: Inhibition of human ERG by PDSP screening
Chain of Voltage-gated inwardly rectifying potassium channel KCNH2 (Q12809 whole entry): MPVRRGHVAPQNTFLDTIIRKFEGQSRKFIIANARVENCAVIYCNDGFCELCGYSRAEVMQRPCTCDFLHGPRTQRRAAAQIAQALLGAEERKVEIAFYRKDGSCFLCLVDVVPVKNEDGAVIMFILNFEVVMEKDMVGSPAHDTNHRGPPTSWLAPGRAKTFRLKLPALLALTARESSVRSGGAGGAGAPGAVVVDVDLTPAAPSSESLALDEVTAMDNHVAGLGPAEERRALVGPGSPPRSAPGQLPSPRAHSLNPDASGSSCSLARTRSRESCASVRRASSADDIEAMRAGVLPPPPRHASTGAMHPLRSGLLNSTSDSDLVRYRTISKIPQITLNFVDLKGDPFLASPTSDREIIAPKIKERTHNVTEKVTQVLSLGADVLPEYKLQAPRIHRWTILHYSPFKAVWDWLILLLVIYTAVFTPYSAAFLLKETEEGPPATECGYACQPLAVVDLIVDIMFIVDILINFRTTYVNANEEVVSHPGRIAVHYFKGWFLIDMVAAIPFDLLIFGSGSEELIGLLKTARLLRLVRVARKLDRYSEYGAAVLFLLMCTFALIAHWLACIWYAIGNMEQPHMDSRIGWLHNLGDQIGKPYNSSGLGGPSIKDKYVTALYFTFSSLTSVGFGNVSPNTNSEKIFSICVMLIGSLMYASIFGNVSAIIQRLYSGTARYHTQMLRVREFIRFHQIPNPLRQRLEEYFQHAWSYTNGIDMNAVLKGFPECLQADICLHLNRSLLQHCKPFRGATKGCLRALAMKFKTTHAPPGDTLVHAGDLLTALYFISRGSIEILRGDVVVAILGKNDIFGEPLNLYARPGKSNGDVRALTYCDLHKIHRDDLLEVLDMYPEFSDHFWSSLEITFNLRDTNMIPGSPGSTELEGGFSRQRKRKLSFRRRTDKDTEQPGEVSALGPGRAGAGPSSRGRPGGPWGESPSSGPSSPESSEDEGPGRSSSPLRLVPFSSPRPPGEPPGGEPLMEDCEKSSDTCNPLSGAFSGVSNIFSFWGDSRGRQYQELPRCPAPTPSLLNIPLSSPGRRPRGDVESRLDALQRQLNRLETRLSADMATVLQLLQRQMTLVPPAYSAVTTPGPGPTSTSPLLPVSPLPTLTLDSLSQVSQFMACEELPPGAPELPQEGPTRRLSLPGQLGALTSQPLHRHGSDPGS

Chain of Adenosine receptor A2a (Homo sapiens) (P29274 whole entry): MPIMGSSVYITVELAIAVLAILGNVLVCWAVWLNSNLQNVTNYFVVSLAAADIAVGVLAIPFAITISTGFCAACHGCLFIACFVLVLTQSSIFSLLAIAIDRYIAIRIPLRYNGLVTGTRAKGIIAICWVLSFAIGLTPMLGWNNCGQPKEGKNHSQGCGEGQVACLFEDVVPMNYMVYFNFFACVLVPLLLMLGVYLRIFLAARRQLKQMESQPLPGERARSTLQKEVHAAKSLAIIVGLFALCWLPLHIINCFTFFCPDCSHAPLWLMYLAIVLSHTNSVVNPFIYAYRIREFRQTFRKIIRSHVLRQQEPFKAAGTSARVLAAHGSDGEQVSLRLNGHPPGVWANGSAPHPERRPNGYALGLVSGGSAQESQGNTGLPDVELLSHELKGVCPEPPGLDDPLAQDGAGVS
Chain of Adenosine receptor A2a (Mus musculus) (Q60613 whole entry): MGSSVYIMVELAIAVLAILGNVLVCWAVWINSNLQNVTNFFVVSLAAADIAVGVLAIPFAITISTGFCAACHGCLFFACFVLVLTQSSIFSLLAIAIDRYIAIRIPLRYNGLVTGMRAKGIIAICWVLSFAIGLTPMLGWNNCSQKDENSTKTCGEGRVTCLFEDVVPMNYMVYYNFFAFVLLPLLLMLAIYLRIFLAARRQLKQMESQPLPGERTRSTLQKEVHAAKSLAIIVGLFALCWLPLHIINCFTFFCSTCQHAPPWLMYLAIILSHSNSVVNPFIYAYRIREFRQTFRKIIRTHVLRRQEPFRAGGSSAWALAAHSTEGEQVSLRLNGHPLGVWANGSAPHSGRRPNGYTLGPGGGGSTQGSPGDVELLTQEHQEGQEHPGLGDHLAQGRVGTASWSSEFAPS

SMILES | inhibition [1] | inhibition [2] | Time (Mus musculus [3]) | Emax at 3 µmol/kg (Mus musculus [4]) | Activity (Mus musculus [5]) | Ratio Ki (CHO) | inhibition [6] | Imax [7] | inhibition [8] | IC50 [9]
CNC(=O)[C@@]12C[C@@H]1[C@@H](n1cnc3c(NC)nc(C#Cc4ccc(CO)cc4)nc31)[C@H](O)[C@@H]2O | 11% | 16% | 1 h |  |  |  |  |  |  | 
CNC(=O)[C@@]12C[C@@H]1[C@@H](n1cnc3c(NC)nc(C#Cc4cc(C)c(C)o4)nc31)[C@H](O)[C@@H]2O | 21% | 15% | 1 h |  |  |  |  |  |  | 
CNC(=O)[C@@]12C[C@@H]1[C@@H](n1cnc3c(NC)nc(C#Cc4cccc(F)c4)nc31)[C@H](O)[C@@H]2O |  | 14% | 1 h | 46.3% | 12.4% |  |  |  |  | 
CNC(=O)[C@@]12C[C@@H]1[C@@H](n1cnc3c(NC)nc(C#Cc4ccc(F)cc4)nc31)[C@H](O)[C@@H]2O |  | 27% | 1 h | 72% | 10.4% | > 30 |  |  |  | 
CNC(=O)[C@@]12C[C@@H]1[C@@H](n1cnc3c(NC)nc(C#Cc4ccccc4OC)nc31)[C@H](O)[C@@H]2O | 20% | 12% | 1 h | 64.3% |  |  |  |  |  | 
CNC(=O)[C@@]12C[C@@H]1[C@@H](n1cnc3c(NC)nc(C#Cc4ccccc4Cl)nc31)[C@H](O)[C@@H]2O |  | 22% | 0.5 h | 27.5% | 10.6% | > 30 |  |  |  | 
CNC(=O)[C@H]1O[C@@H](n2cnc3c(NCc4cccc(I)c4)ncnc32)[C@H](O)[C@@H]1O [IB-MECA] |  |  | 1 h | 94.1% | 38.7% |  |  |  |  | 
CNC(=O)[C@@]12C[C@@H]1[C@@H](n1cnc3c(NC)nc(C#Cc4ccsc4)nc31)[C@H](O)[C@@H]2O | 3% | 11% | 0.5 h |  |  |  |  |  |  | 
CNC(=O)[C@@]12C[C@@H]1[C@@H](n1cnc3c(NC)nc(C#Cc4ccccc4)nc31)[C@H](O)[C@@H]2O |  | 18% | 0.5 h | 44.1% | 5% |  |  |  |  | 
CNC(=O)[C@@]12C[C@@H]1[C@@H](n1cnc3c(NC)nc(C#Cc4ccccc4F)nc31)[C@H](O)[C@@H]2O |  | 20% | 0.5 h | 56% | 9.8% |  |  |  |  | 
CNC(=O)[C@@]12C[C@@H]1[C@@H](n1cnc3c(NC)nc(C#Cc4cccnn4)nc31)[C@H](O)[C@@H]2O | 13% | 11% | 0.5 h |  |  |  |  |  |  | 
CNC(=O)[C@@]12C[C@@H]1[C@@H](n1cnc3c(NC)nc(C#CC4CCCCC4)nc31)[C@H](O)[C@@H]2O | 45% | 15% | 1 h | 64.1% |  |  |  |  |  | 
CCc1ccc(C#Cc2nc(NC)c3ncn([C@H]4[C@H](O)[C@H](O)[C@]5(C(=O)NC)C[C@H]45)c3n2)o1 | 4% | 18% | 1 h |  |  |  |  |  |  | 
CNC(=O)[C@@]12C[C@@H]1[C@@H](n1cnc3c(NC)nc(C#Cc4cccc(OC)c4)nc31)[C@H](O)[C@@H]2O | 26% | 8% | 0.5 h |  |  |  |  |  |  | 
CNC(=O)[C@@]12C[C@@H]1[C@@H](n1cnc3c(NC)nc(C#Cc4cccs4)nc31)[C@H](O)[C@@H]2O | 20% | 25% | 1 h | 100% |  |  | 47% | 28% | 3% | 
CNC(=O)[C@@]12C[C@@H]1[C@@H](n1cnc3c(NC)nc(C#Cc4nccs4)nc31)[C@H](O)[C@@H]2O | 8% | 31% | 1 h | 53.2% | 12.7% |  |  |  |  | 
CNC(=O)[C@@]12C[C@@H]1[C@@H](n1cnc3c(NC)nc(C#CC4CC4)nc31)[C@H](O)[C@@H]2O | 15% | 38% | 1 h | 54.6% | 19.1% |  |  |  |  | 
CNC(=O)[C@@]12C[C@@H]1[C@@H](n1cnc3c(NC)nc(C#Cc4cc5ccccc5o4)nc31)[C@H](O)[C@@H]2O | 18% | 13% | 1 h | 87.4% |  |  |  |  |  | 
CNC(=O)[C@@]12C[C@@H]1[C@@H](n1cnc3c(NCc4cccc(Cl)c4)nc(C#Cc4ccc(F)c(F)c4)nc31)[C@H](O)[C@@H]2O |  |  | 1 h |  | 23.7% |  | 16% |  |  | 12.2 µM
CNC(=O)[C@@]12C[C@@H]1[C@@H](n1cnc3c(NC)nc(C#Cc4ncccn4)nc31)[C@H](O)[C@@H]2O | 27% | 25% | 0.5 h | 92.3% |  |  |  |  |  | 
CNC(=O)[C@@]12C[C@@H]1[C@@H](n1cnc3c(NC)nc(C#Cc4cccnc4)nc31)[C@H](O)[C@@H]2O | 12% | 16% | 0.5 h |  |  |  |  |  |  | 
CNC(=O)[C@@]12C[C@@H]1[C@@H](n1cnc3c(NC)nc(C#Cc4cccc(C(F)(F)F)c4)nc31)C(O)C2O (single isomer, unassigned) | 12% | 10% | 0.5 h |  |  |  |  |  |  | 
CNC(=O)[C@@]12C[C@@H]1[C@@H](n1cnc3c(NC)nc(C#Cc4ccccn4)nc31)[C@H](O)[C@@H]2O |  | 13% | 0.5 h | 31.8% | 0% |  |  |  |  | 
CNC(=O)[C@@]12C[C@@H]1[C@@H](n1cnc3c(NC)nc(C#Cc4ccc(-c5ccccc5)cc4)nc31)[C@H](O)[C@@H]2O | 21% | 18% | 1 h | 57.7% | 14.3% |  |  |  |  | 
CNC(=O)[C@@]12C[C@@H]1[C@@H](n1cnc3c(NC)nc(C#Cc4ccc(Cl)cc4)nc31)[C@H](O)[C@@H]2O |  | 13% | 0.5 h | 40.4% | 4.6% |  |  |  |  | 
CNC(=O)[C@@]12C[C@@H]1[C@@H](n1cnc3c(NC)nc(C#Cc4cc[nH]n4)nc31)[C@H](O)[C@@H]2O | 19% | 30% | 0.5 h |  |  |  |  |  |  | 
CNC(=O)[C@@]12C[C@@H]1[C@@H](n1cnc3c(NC)nc(C#Cc4ccncc4)nc31)[C@H](O)[C@@H]2O | 2% | 15% | 1 h |  |  |  |  |  |  | 
CNC(=O)[C@@]12C[C@@H]1[C@@H](n1cnc3c(NC)nc(C#Cc4ccc(OC)cc4)nc31)[C@H](O)[C@@H]2O | 24% | 10% | 0.5 h |  |  |  |  |  |  | 
